The source made the active and inactive calls. No cut-off for these calls is given here.

Data set [1] concerns Caco-2. As to the kind of experiment: Antiproliferative activity against human Caco-2 cells after 72 hrs by MTT assay. Format: functional, cell-based. Particulars: Caco-2, 72 h. Put shortly:
(§1)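 Cells were incubated 72 h with compound at 0.1-30 μM, and proliferation was measured by MTT. IC50 is the concentration giving 50% inhibition of proliferation, reported as the mean of two independent experiments.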
In general terms: Tetrazolium dyes change colour on reduction, which living cells bring about.

Data set [2] can be described thus: Antioxidant activity in human fibroblasts assessed as reduction of tert-butyl hydroperoxide-induced ROS production at 10 uM treated 24 hrs before tert-butyl hydroperoxide challenge measured after 30 mins by fluorescence plate reader analysis. Further details: scale not given: the % may be the effect or the level left. The data set is classed as functional, Fibroblast.

The species entered for a further data set is Bos taurus. Briefly: Antioxidant activity in bovine heart mitochondria assessed as reduction of antimycin A-induced ROS production at 10 uM by fluorescence plate reader analysis. The data set is classed as functional. The essentials: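 Submitochondrial particles were given NADH as substrate, and ROS production was induced with 2 μM antimycin A. Compounds were tested at 10 μM, with 1.8 μM mucidin as negative control. ROS were detected with the fluorogenic probe DCFDA.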

In data set [3] the test system is SH-SY5Y. Briefly: Antiproliferative activity against human SH-SY5Y cells after 72 hrs by MTT assay. The data set is classed as functional, cell-based. Put shortly: as §1
Data set [4] concerns HaCaT. Briefly: Antiproliferative activity against human HaCaT cells after 72 hrs by MTT assay. Format: cell-based. The essentials: as §1
Data set [5] is described as follows: Antiproliferative activity against mouse HT22 cells after 72 hrs by MTT assay. Format: cell-based. Particulars: HT-22, 72 h. The essentials:
as §1

The subject of data set [6] is C6. Briefly: Antiproliferative activity against rat C6 cells after 72 hrs by MTT assay. The data set is classed as functional, cell-based. Particulars: C6, 72 h. The essentials: as §1
Another data set concerns T67. Briefly: Antiproliferative activity against human T67 cells at 10 uM after 72 hrs by MTT assay. The data set is classed as functional, cell-based.
The target in data set [7] is T1, Heme oxygenase 1 (Bos taurus) (UniProt Q5E9F2).
T1 sequence (whole entry): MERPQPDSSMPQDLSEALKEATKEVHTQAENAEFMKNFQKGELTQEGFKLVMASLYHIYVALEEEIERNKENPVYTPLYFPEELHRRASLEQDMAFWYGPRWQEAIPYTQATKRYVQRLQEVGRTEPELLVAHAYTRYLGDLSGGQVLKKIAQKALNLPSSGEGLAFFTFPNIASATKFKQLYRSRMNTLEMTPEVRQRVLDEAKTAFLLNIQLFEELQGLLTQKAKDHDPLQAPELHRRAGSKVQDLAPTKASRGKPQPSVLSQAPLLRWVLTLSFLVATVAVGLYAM
Briefly: Activation of heme oxygenase-1 in BAEC at 10 uM after 6 hrs. Put shortly:
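HO-1 activity measured in bovine aortic endothelial cells exposed to 10 μM compound for 6 h. Control cells received medium alone. Activity is reported as (pmol bilirubin/mg protein)/h, averaged over three independent experiments.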

The subject of data set [8] is C6. As to the kind of experiment: Antiproliferative activity against rat C6 cells at 10 uM after 72 hrs by MTT assay. The data set is classed as functional. Put shortly:
(§2)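 Proliferation was measured by MTT after 72 h exposure to compound (range 0.1-30 μM, with the 10 μM point reported). Results are expressed as percent of control cells, as the mean of two independent experiments.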

Data set [9] can be described thus: Antiproliferative activity against mouse HT22 cells at 10 uM after 72 hrs by MTT assay. The data set is classed as cell-based. Particulars: ht-22, 72 h. The essentials: as §2
Data set [10] concerns SH-SY5Y. As to the kind of experiment: Antiproliferative activity against human SH-SY5Y cells at 10 uM after 72 hrs by MTT assay. The data set is classed as functional. The essentials:
as §2

Data set [11] has as its system HaCaT. Briefly: Antiproliferative activity against human HaCaT cells at 10 uM after 72 hrs by MTT assay. The data set is classed as cell-based. The essentials: as §2
For data set [12], the system named is Caco-2. As to the kind of experiment: Antiproliferative activity against human Caco-2 cells at 10 uM after 72 hrs by MTT assay. The data set is classed as functional. The essentials: as §2
Data set [13] is described as follows: Cellular uptake in human T67 cells at 10 uM after 30 mins by fluorescence microscopic analysis in presence of mitochondrial uncoupler carbonyl cyanide m-chlorophenyl-hydrazone. Format: ADME, cell-based. Particulars: t67, 0.5 h. Put shortly: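 T67 glioma cells were pretreated with 10 μM of the fluorescent test compound plus 1 mg/mL oligomycin, an ATP-synthase inhibitor, with 20 μM CCCP uncoupler added. Images were taken by inverted fluorescence microscopy after 30 min of incubation.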

Data set [14] can be described thus: Cellular uptake in human T67 cells at 10 uM after 30 mins by fluorescence microscopic analysis. The data set is classed as ADME, cell-based. Particulars: t67, 0.5 h. Put shortly: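 T67 glioma cells were pretreated with 10 μM fluorescent probe plus 1 mg/mL oligomycin. Images were taken by inverted fluorescence microscopy after 30 min of incubation, with or without 20 μM CCCP uncoupler to test dependence on mitochondrial potential.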

Take `CCOc1cc(/C=C2\CN(C(=O)CCC(=O)NCCCNCCCCNCCCN)C/C(=C\c3ccc(O)c(OCC)c3)C2=O)ccc1O`: the IC50 (as a rule, the concentration needed to halve the response being measured) with Caco-2 [1] was found to be 14.4 µM; with SH-SY5Y [3], 20.8 µM; with HaCaT [4], 15.7 µM; in [5], 18.4 µM; in the data set on C6 [6], 14.2 µM. For the same molecule, the Activity in [2] is 38%. In addition, in the data set listed under Bos taurus, the result was Active.
For the molecule `COc1cc(/C=C2\CNC/C(=C\c3ccc(O)c(OC)c3)C2=O)ccc1O`, the result (with T67; in [7]) was Active. The 50% inhibitory concentration (IC50) stood at 0.2 µM in the data set with Caco-2 [1]; 2.1 µM in the data set on SH-SY5Y [3]; 3 µM with HaCaT [4]; 3.1 µM in data set [5]; 3.9 µM in the data set on C6 [6]. In the data set filed under Bos taurus, the result was inactive.
Consider `COc1cc(/C=C2\CN(C(=O)CCC(=O)NCCCNCCCN)C/C(=C\c3ccc(O)c(OC)c3)C2=O)ccc1O`, for which the 50% inhibitory concentration (IC50) was found to be 16.5 µM in the data set on Caco-2 [1]; 17.8 µM in the data set with SH-SY5Y [3]; 17.7 µM in the data set on HaCaT [4]; 24.5 µM in [5]; 19.9 µM with C6 [6]. In addition, in [2], the Activity came to 40%. In addition, in the data set filed under Bos taurus, the outcome was Active.
As to `CCCCCC[C@H]1C(=O)O[C@H](C)[C@H](NC(=O)c2cccc(NC=O)c2O)C(=O)O[C@@H](C)[C@@H]1OC(=O)CC(C)C`, in the data set filed under Bos taurus, the outcome was inactive.
Take `COc1cc(/C=C2\CN(C(=O)CCC(=O)NCCCNCCCCNCCCN)C/C(=C\c3ccc(O)c(OC)c3)C2=O)ccc1O`: the Activity in the data set on C6 [8] worked out at 40%; in data set [9] it was 10%; with SH-SY5Y [10] it was 40%; with HaCaT [11], 10%; in data set [2], 45%; with Caco-2 [12], 40%. Also, the half-maximal inhibitory concentration (IC50) amounted to 11.9 µM in the data set with Caco-2 [1]; 14.2 µM with SH-SY5Y [3]; 15.6 µM with HaCaT [4]; 19.8 µM in data set [5]; 13.9 µM in the data set on C6 [6]. Also, the outcome in the data set listed under Bos taurus was Active.
As for `COc1cc(/C=C/C(=O)CC(=O)/C=C/c2ccc(O)c(OC)c2)ccc1O` [CURCUMIN], the IC50 was found to be 15 µM in the data set with Caco-2 [1]; 12.8 µM with SH-SY5Y [3]; 21.9 µM with HaCaT [4]; 20.4 µM in data set [5]; 16.1 µM with C6 [6].
Regarding `COc1cc(/C=C2\CN(C(=O)CCC(=O)N(CCCNCCCCNCCCN)Cc3ccc(-c4nc5ccccc5s4)cc3)C/C(=C\c3ccc(O)c(OC)c3)C2=O)ccc1O`, the Drug uptake result in [13] is “Not Active”; in data set [14] it was “Active”.
As for `CCOc1cc(/C=C2\CN(C(=O)CCC(=O)NCCCNCCCN)C/C(=C\c3ccc(O)c(OCC)c3)C2=O)ccc1O`, the IC50 with Caco-2 [1] came to 16.2 µM; in the data set on SH-SY5Y [3], 14.6 µM; in the data set with HaCaT [4], 15.5 µM; in data set [5] it was 18.9 µM; with C6 [6] it was 14.5 µM. Further, the Activity in [2] stood at 45%. In addition, in the data set filed under Bos taurus, the result was Active.

These data come from ChEMBL document CHEMBL1255202, “Polyamine conjugation of curcumin analogues toward the discovery of mitochondria-directed neuroprotective agents” (J Med Chem, 2010).
